Results on one molecule are retold here after ChEMBL document CHEMBL1127405, “Synthesis and antitumor evaluation of bis[(pivaloyloxy)methyl] 2'-deoxy-5-fluorouridine 5'-monophosphate (FdUMP): a strategy to introduce nucleotides into cells” (J Med Chem, 1994).

Common to all, as to type: functional
Assay [1] concerns Mus musculus. Put plainly: The compound was tested for increase in life span for mice implanted intraperitoneally with P-388/FU Leukemia cell line at 30 mg/kg. The settings on record: P388, ip, route intraperitoneal. The method in brief:
(§1)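 Male BDF1 mice, six per group, implanted ip with 1×10^6 P-388/0 or P-388/FU cells on day 0. Dosed ip daily for 5 days from 24 h post-implant, in saline or Emulphor 620 vehicle. Mice observed until death. %ILS = (T/C − 1)×100, from median survival of treated mice (T) versus saline-treated controls (C).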

Assay [2] concerns Mus musculus. Description: The compound was tested for mean survival time for 15 mice implanted Intraperitoneally with P-388/FU Leukemia cell line at 40 mg/kg. The settings on record: route intraperitoneal. In outline: (§2)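 P-388/0 or P-388/FU cells (1×10^6) implanted ip into male BDF1 mice on day 0. Dosing was ip, daily for 5 consecutive days beginning 24 h later, in saline or Emulphor 620 vehicle. Six mice per treated group. Animals followed to death and median survival time recorded in days. The control group had 15 mice.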

For assay [3], the system named is Mus musculus. Put plainly: The compound was tested for mean survival time for 15 mice implanted Intraperitoneally with P-388/FU Leukemia cell line at 30 mg/kg. The settings on record: route intraperitoneal. The method in brief: as §2
Assay [4] deals with Mus musculus. Put plainly: The compound was tested for change in weight for mice implanted intraperitoneally with P-388/FU Leukemia cell line at 40 mg/kg. Conditions: route intraperitoneal. The method in brief:
(§3)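 Male BDF1 mice (six per group, average 22 g) given 1×10^6 P-388 cells ip on day 0. Drug dosed ip once daily for 5 consecutive days, starting 24 h after implantation, in 0.9% saline or, where insoluble, Emulphor 620. Percentage body-weight change recorded per dose group.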

For assay [5], the system named is Mus musculus. Put plainly: The compound was tested for mean survival time for 15 mice implanted Intraperitoneally with P-388/FU Leukemia cell line at 20 mg/kg. The settings on record: route intraperitoneal. The method in brief:
as §2

For assay [6], the system named is Mus musculus. Put plainly: The compound was tested for increase in life span for mice implanted intraperitoneally with P-388/FU Leukemia cell line at 40 mg/kg. Conditions: P388, ip, route intraperitoneal. The method in brief: as §1
For assay [7], the system named is Mus musculus. Put plainly: The compound was tested for mean survival time for 15 mice implanted Intraperitoneally with P-388/0 Leukemia cell line at 30 mg/kg. Conditions: route intraperitoneal. The method in brief: as §2
For assay [8], the system named is Mus musculus. Description: The compound was tested for change in weight for mice implanted intraperitoneally with P-388/0 Leukemia cell line at 30 mg/kg. Conditions: route intraperitoneal. In outline: as §3
Assay [9] has as its system Mus musculus. Description: The compound was tested for increase in life span for mice implanted intraperitoneally with P-388/0 Leukemia cell line at 20 mg/kg. Conditions: P388, ip, route intraperitoneal. In outline:
as §1

Assay [10] has as its system Mus musculus. Put plainly: The compound was tested for change in weight for mice implanted intraperitoneally with P-388/0 Leukemia cell line at 20 mg/kg. Conditions: route intraperitoneal. In outline:
as §3

For assay [11], the system named is Mus musculus. Put plainly: The compound was tested for increase in life span for mice implanted intraperitoneally with P-388/0 Leukemia cell line at 30 mg/kg. The settings on record: P388, ip, route intraperitoneal. In outline: as §1
Assay [12] deals with Mus musculus. Description: The compound was tested for mean survival time for 15 mice implanted Intraperitoneally with P-388/0 Leukemia cell line at 20 mg/kg. Conditions: route intraperitoneal. In outline: as §2
The subject of assay [13] is Mus musculus. Put plainly: The compound was tested for change in weight for mice implanted intraperitoneally with P-388/FU Leukemia cell line at 20 mg/kg. Conditions: route intraperitoneal. The method in brief:
as §3

Assay [14] has as its system Mus musculus. Put plainly: The compound was tested for change in weight for mice implanted intraperitoneally with P-388/FU Leukemia cell line at 30 mg/kg. Conditions: route intraperitoneal. In outline: as §3
The test system of assay [15] is Mus musculus. Description: The compound was tested for increase in life span for mice implanted intraperitoneally with P-388/FU Leukemia cell line at 20 mg/kg. Conditions: P388, ip, route intraperitoneal. In outline:
as §1

On to `O=c1[nH]cc(F)c(=O)[nH]1` [FLUOROURACIL], for which the figures for the ILS at 30 mg/kg with Mus musculus [1] and with Mus musculus [11] were -18% and 55%, respectively. Moreover, the MST in the assay with Mus musculus [2] was found to be 9 days; in the assay with Mus musculus [3], 9 days; in the assay with Mus musculus [5] it was 10 days; in the assay with Mus musculus [7], 17 days; in the assay with Mus musculus [12], 16 days. Also, the Weight change with Mus musculus [4] was -18%; with Mus musculus [8] it was -15%; in the assay with Mus musculus [10], -5%; in the assay on Mus musculus [13] it was -6%; with Mus musculus [14] it was -15%. The ILS at 40 mg/kg in the assay with Mus musculus [6] is -18%. Moreover, the ILS at 20 mg/kg is 45% in the assay on Mus musculus [9] and -9% with Mus musculus [15].
